# Activity calls are given as the source filed them. The calls are words filed in the database; no cut-off is given here.
# Assays:
# [1] = system: HeLa; experiment: Induction of autophagy in human HeLa cells […] pretreated with wortmannin for 1 hr followed by irradiation schedule for 1 hr by MDC staining based confocal microscopic analysis; format: functional
# [2] = system: HeLa; experiment: Induction of ROS generation in human HeLa cells at 5 uM incubated for 1 hr in dark followed by irradiation with visible light for 1 hr under hypoxic condition in presence of 5 mM NAC by DCFH-DA staining based flow cytometric analysis; format: functional, cell-based; conditions: time 2.0 hrs
# Procedure, shortened: (§1)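 HeLa cells were seeded at 2 × 10^4/well for 24 h under 21% or 2% O2. They were co-treated with 5 μM compound plus a scavenger, which stayed present throughout: NAC 5 mM, NaN3 5 mM, mannitol 50 mM, tiron 5 mM, sodium pyruvate 10 mM or Trolox 0.1 mM. Cells were held 1 h dark, then 1 h under visible light, stained 30 min with 10 μM DCFH-DA, trypsinized and analysed by flow cytometry. At least two independent experiments, n = 3.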
# [3] = system: HeLa; experiment: Induction of ROS generation in human HeLa cells at 5 uM incubated for 1 hr in dark followed by irradiation with visible light for 1 hr under normoxic condition in presence of Trolox by DCFH-DA staining based flow cytometric analysis; format: functional, cell-based; conditions: time 2.0 hrs; procedure, shortened: as §1
# [4] = system: HeLa; experiment: Effect on cell cycle distribution in human HeLa cells assessed as reduction in G1 phase population at 5 uM preincubated for 30 mins in dark followed by light irradiation for 1 hr by RNase/propidium iodide staining based FACS analysis; format: functional; conditions: time 1.5 hrs
# Procedure, shortened: (§2)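 HeLa cells were seeded at 1.5 × 10^5/well and treated for 0.5 h, with or without 1 h visible-light irradiation, followed by 24 h recovery. Cells were fixed in ice-cold 70% ethanol for 1 h and stained with PI (40 μg/mL) plus RNase (1 μg/mL) for 30 min at 310 K. Analysis was by flow cytometry in the FL2-A channel. At least two independent experiments, n = 3.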
# [5] = system: HeLa; experiment: Induction of autophagy in human HeLa cells assessed as increase in MDC-positive autophagic vesicles at 5 uM preincubated for 30 mins followed by light irradiation for 1 hr and further incubated for 6 hrs in drug-free medium by MDC staining based confocal microscopic analysis; format: functional, cell-based; conditions: time 1.5 hrs
# Procedure, shortened: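 HeLa cells were seeded at 1.5 × 10^4 cells/cm2 in chamber slides and given 0.5 h compound incubation, then 1 h visible-light irradiation. Medium was replaced for a 6 h recovery. Cells were stained with monodansylcadaverine (0.05 mM in PBS, 10 min, 310 K) and imaged by confocal microscopy (ex 405 nm). Vacuoles were counted in at least 10 cells from two experiments. Controls were starvation in EBSS for 2 h and resveratrol 50 μM for 2 h.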
# [6] = system: HeLa; experiment: Induction of ROS generation in human HeLa cells assessed as increase in intracellular ROS level at 5 uM incubated for 1 hr in dark followed by irradiation with visible light for 1 hr under hypoxic condition by DCFH-DA staining based flow cytometric analysis; format: functional, cell-based; conditions: time 2.0 hrs; procedure, shortened: as §1
# [7] = system: HeLa; experiment: Induction of apoptosis in human HeLa cells assessed as increase in early apoptotic cells at 5 uM preincubated for 30 mins in dark followed by irradiation for 1 hr and measured after 24 hrs by Annexin V-FITC/ Propidium iodide staining based flow cytometry analysis; format: functional, cell-based; conditions: time 25.5 hrs
# Procedure, shortened: (§3)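 HeLa cells were seeded at 1.5 × 10^5/well overnight and treated for 0.5 h, with or without 1 h visible-light irradiation, followed by 24 h recovery. Cells were trypsinized, resuspended in binding buffer, labelled with FITC-Annexin V and propidium iodide for 15 min at room temperature in the dark, and analysed by flow cytometry. Cisplatin (30 μM) served as positive control.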
# [8] = Drug uptake in human HeLa cells at 0.5 uM incubated for 30 mins by confocal microscopic analysis; format: ADME, cell-based; conditions: 0.5 h
# Procedure, shortened: (§4)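 HeLa cells in high-glucose DMEM with 10% fetal calf serum were seeded on glass-bottom dishes for 24 h, then loaded with compound for 30 min at 37 °C. They were washed three times with DPBS and kept in phenol-red-free low-glucose DMEM. Live cells were imaged by confocal microscopy at 37 °C with 5% CO2, excited at 561 nm, with emission collected from 570 to 670 nm.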
# [9] = system: HeLa; experiment: Induction of superoxide anion generation in human HeLa cells assessed as increase in DHE fluorescence at 5 uM incubated for 1 hr in dark followed by irradiation with visible light for 1 hr under hypoxic condition in presence of tiron by DHE staining based flow cytometric analysis; conditions: time 2.0 hrs
# [10] = system: HeLa; experiment: Induction of ROS generation in human HeLa cells at 5 uM incubated for 1 hr in dark followed by irradiation with visible light for 1 hr under hypoxic condition in presence of NaPyr by DCFH-DA staining based flow cytometric analysis; format: functional, cell-based; conditions: time 2.0 hrs; procedure, shortened: as §1
# [11] = Induction of singlet oxygen generation in air-saturated DCM solution assessed as reduction in 1,3-diphenylisobenzofuran absorption irradiated with 505 nanometer green light by DPBF-based assay; format: functional
# [12] = system: HeLa; experiment: Induction of ROS generation in human HeLa cells at 5 uM incubated for 1 hr in dark followed by irradiation with visible light for 1 hr under normoxic condition in presence of 5 mM NAC by DCFH-DA staining based flow cytometric analysis; format: functional, cell-based; conditions: time 2.0 hrs; procedure, shortened: as §1
# [13] = Drug uptake in mitochondria of human HeLa cells assessed as drug accumulation at 0.5 uM measured after 30 mins by confocal microscopic analysis; format: ADME; conditions: 0.5 h; procedure, shortened: as §4
# [14] = system: HeLa; experiment: Induction of ROS generation in human HeLa cells at 5 uM incubated for 1 hr in dark followed by irradiation with visible light for 1 hr under hypoxic condition in presence of NaN3 by DCFH-DA staining based flow cytometric analysis; format: functional, cell-based; conditions: time 2.0 hrs; procedure, shortened: as §1
# [15] = system: HeLa; experiment: Induction of ROS generation in human HeLa cells at 5 uM incubated for 1 hr in dark followed by irradiation with visible light for 1 hr under hypoxic condition in presence of Trolox by DCFH-DA staining based flow cytometric analysis; format: functional, cell-based; conditions: time 2.0 hrs; procedure, shortened: as §1
# [16] = Drug uptake in nucleolus of human HeLa cells assessed as drug accumulation at 0.5 uM measured after 30 mins by confocal microscopic analysis; format: ADME, subcellular; conditions: 0.5 h; procedure, shortened: as §4
# [17] = system: HeLa; experiment: Induction of apoptosis in human HeLa cells assessed as increase in necrotic cells at 5 uM incubated for 30 mins in dark measured after 24 hrs by Annexin V-FITC/ Propidium iodide staining based flow cytometry analysis; format: functional, cell-based; conditions: time 24.5 hrs; procedure, shortened: as §3
# [18] = system: HeLa; experiment: Effect on cell cycle distribution in human HeLa cells at 5 uM incubated for 30 mins in dark by RNase/propidium iodide staining based FACS analysis; format: functional; procedure, shortened: as §2
# [19] = system: HeLa; experiment: Induction of mitochondrial membrane potential loss in human HeLa cells at 5 uM measured after 24 hrs by JC-1 dye-based flow cytometric analysis; format: functional, cell-based
# Procedure, shortened: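 HeLa cells were seeded at 1.5 × 10^5 in 12-well plates for 24 h and treated for 24 h. Vehicle control held 0.4% DMSO and antimycin A (50 μM) served as positive control. Cells were stained with JC-1 (1 μM, 20 min) and analysed by flow cytometry (10^4 events; ex 488 nm; green 530 nm and red 585 nm channels). At least two independent experiments.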
# [20] = Drug uptake in nucleolus of human HeLa cells assessed as drug accumulation at 5 uM measured after 30 mins by confocal microscopic analysis; format: ADME, subcellular; conditions: 0.5 h; procedure, shortened: as §4
# [21] = Drug uptake in human HeLa cells at 5 uM incubated for 30 mins by confocal microscopic analysis; format: ADME, cell-based; conditions: 0.5 h; procedure, shortened: as §4
# [22] = Drug uptake in mitochondria of human HeLa cells assessed as drug accumulation at 5 uM measured after 30 mins by confocal microscopic analysis; format: ADME; conditions: 0.5 h; procedure, shortened: as §4
smiles,measurement,setting,value
CCN(CC)c1ccc2c(c1)O/C(=C(/C#N)c1cc[n+](C)cc1)C=C2C,Activity,[1],inactive
same,Activity,[2],inactive
same,Activity,[3],inactive
same,Activity,[4],Active
same,Activity,[5],Active
same,Activity,[6],inactive
same,Activity,[7],Active
same,Drug uptake,[8],Active
same,Activity,[9],Active
same,Activity,[10],Active
same,Activity,[11],Active
same,Activity,[12],inactive
same,Drug uptake,[13],Active
same,Activity,[14],Active
same,Activity,[15],Active
same,Drug uptake,[16],Active
same,Activity,[17],Active
same,Activity,[18],inactive
same,Activity,[19],inactive
CCN(CC)c1ccc2c(c1)O/C(=C(/C#N)c1ccncc1)C=C2C,Drug uptake,[20],Active
same,Drug uptake,[21],Active
same,Drug uptake,[22],Not Active

# From ChEMBL document CHEMBL5032534, “COUPY Coumarins as Novel Mitochondria-Targeted Photodynamic Therapy Anticancer Agents” (J Med Chem, 2021)
